Key:
Phosphodiesterase 4 = Phosphodiesterase 4 (Homo sapiens, UniProt P27815+Q08499+Q07343+Q08493); test: Inhibition of PDE4 in the cytosol of human neutrophils; format: protein assay
Outline: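 Cytosol of human polymorphonuclear leukocytes from leukocyte concentrates, with motapizone 1 µM to suppress platelet PDE3. [3H]cAMP hydrolysis (0.5 µM cAMP, Tris-HCl pH 7.4, 5 mM MgCl2), 5 min preincubation plus 15 min at 37 °C. Snake venom nucleotidase step, ion-exchange separation, scintillation counting.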

Phosphodiesterase 3 = Phosphodiesterase 3 (Homo sapiens, UniProt Q14432+Q13370); test: Inhibition of PDE3 in homogenates of human blood platelets
Outline: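 PDE3 from human blood platelet homogenates. Radiometric assay: 50 mM Tris-HCl pH 7.4, 5 mM MgCl2, 0.5 µM cAMP plus [3H]cAMP; 5 min preincubation then 15 min at 37 °C; HCl stop, Crotalus atrox 5'-nucleotidase, QAE Sephadex separation, blank-corrected counts. Inhibitors at 0.5% DMSO final; IC50 by nonlinear regression; two independent determinations in triplicate.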

SMILES | Log IC50 (Phosphodiesterase 4) | Log IC50 (Phosphodiesterase 3)
COc1ccc(C2=NN(c3ccccc3)C(=O)[C@@H]3CC=CC[C@@H]23)cc1OC | -6.1 | 
COc1ccc(C2=NN(c3ccccc3)C(=O)[C@@H]3CCCC[C@@H]23)cc1OC | -5.1 | 
COc1ccc(-c2nn(-c3ccccc3)c(=O)c3ccccc23)cc1OC | -5.8 | 
COc1ccc(C2=NN(Cc3ccccc3)C(=O)CC2)cc1OC | -7.1 | -5.3
COc1ccc(C2=NN(Cc3ccccc3)C(=O)[C@@H]3CCCC[C@H]23)cc1OC | -8.1 | 
COc1ccc(-c2nn(Cc3ccccc3)c(=O)c3c2CCCC3)cc1OC | -5.8 | 
COc1ccc(C2=NNC(=O)[C@@H]3CCCC[C@@H]23)cc1OC | -5.3 | 
COc1ccc(C2=NN(c3ccccc3)C(=O)[C@@H]3CC=CC[C@H]23)cc1OC | -7.9 | 
COc1ccc(C2=NN(c3ccccc3)C(=O)C(C)C2C)cc1OC (stereo not given) | -7.3 | < -5
COc1ccc(-c2nn(-c3ccccc3)c(=O)c3c2CCCC3)cc1OC | -5.3 | 
COc1ccc(C2=NN(Cc3ccccc3)C(=O)[C@@H]3CC=CC[C@H]23)cc1OC | -8.4 | 
COc1ccc(-c2nnc(O)c3c2CCCC3)cc1OC | -5.2 | 
COc1ccc(C2=NN(c3ccccc3)C(=O)C(C)C2)cc1OC (stereo not given) | -6.9 | < -5
COc1ccc(C2=NN(c3ccccc3)C(=O)CC2C)cc1OC (stereo not given) | -6.8 | < -5
COc1ccc(-c2nnc(O)c3ccccc23)cc1OC | -5.8 | 
COc1ccc(-c2nn(Cc3ccccc3)c(=O)c3ccccc23)cc1OC | -6.5 | 
COc1ccc(C2=NNC(=O)CC2)cc1OC | -5.9 | -5.6
COc1ccc(C2=NN(c3ccccc3)C(=O)[C@@H]3CCCC[C@H]23)cc1OC | -7.6 | 
COc1ccc(C2=NN(c3ccccc3)C(=O)CC2)cc1OC | -6.4 | < -5
COc1ccc(C2=NNC(=O)CC2C)cc1OC (stereo not given) | -6.5 | -6.6
COc1ccc(C2=NNC(=O)[C@@H]3CC=CC[C@H]23)cc1OC (relative stereo) | -7 | 
COc1ccc(C2=NNC(=O)[C@@H]3CCCC[C@H]23)cc1OC (relative stereo) | -6.4 | 
COc1ccc(C2=NNC(=O)C(C)C2C)cc1OC (stereo in doubt; 3d) | -6.7 | < -5
COc1ccc(C2=NNC(=O)C(C)C2C)cc1OC (stereo in doubt; 3e) | -6.2 | -5.4
O=c1c2cccnc2c(-c2cccc([N+](=O)[O-])c2)nn1Cc1ccncc1 [PYRIDOPYRIDAZINONE] | -8.3 | 
COc1cc(-c2ccc(=O)[nH]n2)ccc1OC(F)F [ZARDAVERINE] |  | -6.2

Reference: ChEMBL document CHEMBL1134544, “Novel selective PDE4 inhibitors. 1. Synthesis, structure-activity relationships, and molecular modeling of 4-(3,4-dimethoxyphenyl)-2H-phthalazin-1-ones and analogues” (J Med Chem, 2001)
